Source: paper PMC6989153 (Molecular pharmaceutics, 2019)
Read-outs that look alike come from different tables or passages of the source.

Legend:
[1] = test system: HDL; experiment: Native gel electrophoresis of APC analogs in human plasma, HDL band; type: in vitro ADME; settings: incubated 4 hrs at 37°C, means ± SEM
In short: (§1)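 Fresh, unfrozen human plasma was incubated with test compound (100nM) with shaking for 4 h at 37°C. Samples in sample buffer were run on non-denaturing Tris-glycine gels at a common voltage and duration. Band position and intensity were read by fluorescence imaging or by radioactivity scanning, followed by Coomassie staining. Standards were mouse albumin, human LDL, human HDL, gamma-globulins, alpha1-acid glycoprotein and fatty acid-free HSA.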

[2] = test system: LDL; experiment: Native gel electrophoresis of APC analogs in human plasma, LDL band; type: in vitro ADME; settings: incubated 4 hrs at 37°C, means ± SEM
In short: as §1

[3] = target: T1, Albumin (Homo sapiens, UniProt P02768); experiment: Native gel electrophoresis of APC analogs in human plasma, albumin band; type: in vitro ADME; settings: for Albumin (signal in band on native gel): incubated 4 hrs at 37°C, means ± SEM; for albumin binding: native gel analysis
In short: as §1

[4] = type: in vivo, nude athymic mice; settings: for MRT (mean residence time): n=6
In short: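 Naive athymic nude mice (20–26 g) on standard chow received test compound by tail-vein injection: fluorescent analogs at 2.6μmol/kg, radioiodinated dose normalized to mass and body weight. Pre-dose blood was taken for background. Serial 10μL maxillary-puncture samples were collected into EDTA (n=6), and levels were read by fluorescence or gamma counting. Non-compartmental analysis gave clearance, AUC, AUMC and mean residence time, normalized to starting dose.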

[5] = test system: MDA-MB-231 breast cancer; experiment: Tumor uptake kinetics in tumor-bearing flank xenografts; type: in vivo; settings: MDA-MB-231 flank xenografts, IVIS fluorescence imaging, three mice
[6] = test system: lipoprotein fraction; type: in vitro ADME; settings: human plasma
In short: (§2)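 Fresh, unfrozen human plasma was incubated with test compound plus varying intralipid (20% soybean oil, 1.2% egg yolk phospholipids, 2.25% glycerin emulsion), up to 20% v/v. Plasma partitioning runs were shaken for 4 h at 37°C, then ultracentrifuged at […] for 8 h. The layers were separated, and fluorescence (radiance efficiency) or radioactivity was measured in each, expressed as a percentage per fraction.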

[7] = target: T1, Albumin; experiment: Partitioning in fresh unfrozen human plasma with intralipid, albumin binding; type: in vitro ADME
In short: as §2

[8] = target: fatty acid-free human serum albumin (HSA) (Homo sapiens, UniProt P02768); experiment: Equilibrium dialysis; type: binding; settings: PBS, 37°C
In short: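 Fatty acid-free HSA was dissolved in PBS and loaded into a rapid equilibrium dialysis chamber, with PBS in the collection well. The device was shaken at 37°C, and small aliquots were drawn from the collection well over time. Concentration was measured by UV absorbance, or by gamma counting for radioiodinated compound.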

[9] = Log D determination; type: physicochemical; settings: octanol/water, pH 7.4
In short: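 Test compound (radioiodinated, or fluorescent) was added to octanol and equilibrated overnight. An equal volume of distilled water at pH 7.4 was added, and the mixture was rotated at room temperature, protected from light, for 48 h. The phases were separated, and relative concentrations were measured by gamma counting (radioiodinated compound) or by fluorescence plate reader (fluorescent analogs).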

[10] = test system: MDA-MB-231 breast cancer; settings: post-injection, tumor-bearing mice; cited from earlier work
[11] = nude athymic mice, tail-vein injection
[12] = nude athymic mice, tail-vein injection, normalized to starting dose
[13] = athymic nude, mouse, whole blood, intravenous

T1 sequence (P02768 25-609): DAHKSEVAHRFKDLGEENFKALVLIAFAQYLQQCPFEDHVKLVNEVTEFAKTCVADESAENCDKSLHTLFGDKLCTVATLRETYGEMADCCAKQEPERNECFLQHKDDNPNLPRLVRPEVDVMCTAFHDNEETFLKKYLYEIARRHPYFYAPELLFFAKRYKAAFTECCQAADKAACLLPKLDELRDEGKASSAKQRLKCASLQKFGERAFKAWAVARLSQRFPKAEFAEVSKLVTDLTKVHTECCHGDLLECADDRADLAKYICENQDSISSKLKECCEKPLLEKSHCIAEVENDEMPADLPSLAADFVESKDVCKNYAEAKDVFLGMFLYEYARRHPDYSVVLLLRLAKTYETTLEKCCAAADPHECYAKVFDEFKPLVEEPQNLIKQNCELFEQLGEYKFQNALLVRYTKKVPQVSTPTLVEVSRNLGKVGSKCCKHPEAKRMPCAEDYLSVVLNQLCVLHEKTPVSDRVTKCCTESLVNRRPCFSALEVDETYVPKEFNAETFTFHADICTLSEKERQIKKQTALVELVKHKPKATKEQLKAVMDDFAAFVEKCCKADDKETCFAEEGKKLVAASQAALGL
Chain of fatty acid-free human serum albumin (HSA) (P02768 25-609): as above

## CN1/C(=C/C=C2\CCCC(/C=C/C3=[N+](C)c4ccccc4C3(C)C)=C2c2ccc(CCCCCCCCCCCCCCCCCCOP(=O)(O)OCC[N+](C)(C)C)cc2)C(C)(C)c2ccccc21 [compound 1502, 1,3,3-trimethyl-2-[(E)-2-[(3E)-3-(2-[(2E)-1,3,3-trimethyl-2,3-dihydro-1H-indol-2-ylidene]ethylidene}−2-[4-(18-([2-(trimethylazaniumyl)ethylhosphonato]oxy)octadecyl)phenyl]cyclohex-1-en-1-yl]ethenyl]-3H-indol-1-ium]
[1]
  HDL (signal in band on native gel): 20.90 ± 2.57
[2]
  LDL (signal in band on native gel): 9.21 ± 0.86
[3]
  Albumin (signal in band on native gel): 69.88 ± 3.32
  albumin binding: 69.88%
[4]; [11]
  MRT (mean residence time): 33.95 h
[4]; [12]
  AUC: 13.16 h
  AUMC: 446.66 hr^2
  CL: 0.08 L/h
  Clearance: 0.08 h⁻¹
[5]
  time at which uptake into the cancer was first seen: 4.5 h
  time of peak tumor uptake: 24 h

## C[N+](C)(C)CCOP(=O)([O-])OCCCCCCCCCCCCCCCCCCc1ccc(C2=C3C=CC=[N+]3[B-](F)(F)n3cccc32)cc1 [compound 1501, 18-[p-(4,4-difluoro-4-bora-3a,4a-diaza-s-indacene-8-yl)-phenyl]-octadecyl phosphocholine]
[1]
  HDL (signal in band on native gel): 10.25 ± 1.25
[2]
  LDL (signal in band on native gel): 7.11 ± 0.41
[3]
  Albumin (signal in band on native gel): 82.64 ± 1.62
  albumin binding: 82.64%
[6]; 20% v/v intralipid
  lipoprotein percentage of fluorescence intensity: 14.40%
[6]; no intralipid
  lipoprotein percentage of fluorescence intensity: 7.33%
[7]; 20% intralipid
  albumin-binding percentage: 79.32%
[7]; no intralipid
  albumin-binding percentage: 85.93%
[4]; [11]
  MRT (mean residence time): 236.07 h
[4]; [12]
  AUC: 159.64 h
  AUMC: 37686.99 hr^2
  CL: 0.01 L/h
  Clearance: 0.01 h⁻¹

## C[N+](C)(C)CCOP(=O)([O-])OCCCCCCCCCCCCCCCCCCc1ccc(I)cc1 [NM404, 18-(p-Iodophenyl)octadecylphosphocholine]
[1]
  HDL (signal in band on native gel): 15.42 ± 0.41
[2]
  LDL (signal in band on native gel): 4.60 ± 0.28
[3]
  Albumin (signal in band on native gel): 79.99 ± 0.22
  albumin binding: 79.99%
[8]
  binding to fatty acid-free human serum albumin: 96%
[4]; [13]
  Clearance: 0.333 mL/min
  MRT: 99.2 h
[4]; [12]
  AUC: 43.66 h
  AUMC: 4333.63 hr^2
  Clearance: 0.02 h⁻¹
[9]
  logD at 48 h: 2.07
[10]
  time at which tumor uptake was seen: 24 h
  time of peak tumor uptake: 72 h
